We go through five compounds from ChEMBL document CHEMBL1126975 (J Med Chem, 1993).

For data set [1], the target named is T1, Amine oxidase [flavin-containing] B (Rattus norvegicus, UniProt P19643).
T1 sequence (P19643 whole entry): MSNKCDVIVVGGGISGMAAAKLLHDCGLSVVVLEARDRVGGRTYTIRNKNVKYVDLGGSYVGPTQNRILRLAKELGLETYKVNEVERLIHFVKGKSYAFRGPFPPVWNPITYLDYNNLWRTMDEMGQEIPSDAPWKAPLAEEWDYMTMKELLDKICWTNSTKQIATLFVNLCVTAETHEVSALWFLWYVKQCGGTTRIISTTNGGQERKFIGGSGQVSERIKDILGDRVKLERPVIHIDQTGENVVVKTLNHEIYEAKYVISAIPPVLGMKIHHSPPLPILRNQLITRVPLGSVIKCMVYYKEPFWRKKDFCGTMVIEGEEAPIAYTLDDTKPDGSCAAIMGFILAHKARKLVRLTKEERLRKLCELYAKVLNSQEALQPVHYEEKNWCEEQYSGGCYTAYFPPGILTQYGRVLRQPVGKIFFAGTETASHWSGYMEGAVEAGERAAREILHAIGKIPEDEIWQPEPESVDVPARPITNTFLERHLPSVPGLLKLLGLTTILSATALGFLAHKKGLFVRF
The data set can be described thus: Ex-Vivo Time course of evaluation for the percentage inhibition of MAO-B for 1 hr at single dose 5 mg/kg through oral gavage (p<0.01). In kind it is organism-based. Set-up: dose 5 mg/kg, route oral. In outline: (§1)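 Fasted male Sprague-Dawley rats (150 g) dosed orally by gavage, drug suspended in Tween 80 plus 0.5% methylcellulose; vehicle controls. The 100 mg/kg arm was dosed daily for 9 days. Four rats per time point; brains frozen and homogenized in 0.1 M phosphate pH 7.4. Assayed at 37 °C with 8 μM [14C]PEA for 1 min; toluene/ethyl acetate extraction. Percent inhibition vs control, mean ± SEM.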

Data set [2] deals with T1, Amine oxidase [flavin-containing] B. The data set can be described thus: Ex-Vivo percentage inhibition of MAO-B after 24 hr single 5 mg/kg dose by oral gavage. The data set is classed as organism-based. Set-up: dose 5 mg/kg, route oral. The gist of the method:
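Ex vivo oral gavage in fasted male Sprague-Dawley rats (Tween 80 / 0.5% methylcellulose), four rats per group. Brain homogenate taken 24 h after dosing. MAO B assayed with 8 μM [14C]PEA, 1 min at 37 °C; percent inhibition vs vehicle control.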

For data set [3], the target named is T2, Amine oxidase [flavin-containing] A (Rattus norvegicus, UniProt P21396).
T2 sequence (P21396 whole entry): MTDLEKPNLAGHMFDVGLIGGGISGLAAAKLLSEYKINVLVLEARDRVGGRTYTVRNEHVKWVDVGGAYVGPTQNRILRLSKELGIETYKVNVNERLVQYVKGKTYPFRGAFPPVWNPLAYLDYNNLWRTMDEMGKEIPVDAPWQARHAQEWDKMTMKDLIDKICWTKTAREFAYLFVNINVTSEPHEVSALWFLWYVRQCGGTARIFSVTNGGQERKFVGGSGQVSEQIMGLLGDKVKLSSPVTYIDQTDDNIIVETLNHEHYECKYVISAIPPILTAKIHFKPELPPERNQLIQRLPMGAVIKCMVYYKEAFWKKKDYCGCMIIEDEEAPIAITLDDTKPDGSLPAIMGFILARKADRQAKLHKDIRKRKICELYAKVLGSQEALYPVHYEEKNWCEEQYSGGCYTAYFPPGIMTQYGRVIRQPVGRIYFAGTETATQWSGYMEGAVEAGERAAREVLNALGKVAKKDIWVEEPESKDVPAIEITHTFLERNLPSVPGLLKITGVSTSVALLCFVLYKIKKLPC
Briefly: In vitro inhibitory activity on rat brain by monoamine oxidase A (MAO-A). The gist of the method:
(§2)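 Radiochemical assay at 37 °C, pH 7.4: MAO A with 10 μM [14C]5-HT, MAO B with 5 μM [14C]PEA. Drug preincubated 20 min with enzyme. Three experiments in duplicate.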

Data set [4] deals with T1, Amine oxidase [flavin-containing] B. Briefly: Ex-Vivo Time course of evaluation for the percentage inhibition of MAO-B for 48 hr at single dose 5 mg/kg through oral gavage. In kind it is organism-based. Set-up: dose 5 mg/kg, route oral. The gist of the method: as §1
Data set [5] has the same target. Briefly: In vitro inhibitory activity on rat brain MAO-B. The gist of the method:
as §2

For data set [6] the target is unchanged. Briefly: Ex-Vivo Time course of evaluation for the percentage inhibition of MAO-B for 0.5 hr at single dose 5 mg/kg through oral gavage. In kind it is organism-based. Set-up: dose 5 mg/kg, route oral. The gist of the method: as §1
For data set [7] the target is unchanged. The data set can be described thus: Ex-Vivo Time course of evaluation for the percentage inhibition of MAO-B for 4 hr at single dose 5 mg/kg through oral gavage. In kind it is organism-based. Set-up: dose 5 mg/kg, route oral. The gist of the method:
as §1

The target is the same in data set [8]. The data set can be described thus: Ex-Vivo Time course of evaluation for the percentage inhibition of MAO-B for 24 hr at single dose 1500 mg/kg through oral gavage (p<0.001). Set-up: dose 1500 mg/kg, route oral. The data set is classed as organism-based. The gist of the method:
as §1

Data set [9] has the same target. Briefly: Ex-Vivo Time course of evaluation for the percentage inhibition of MAO-B for 4 hr at single dose 1 mg/kg through oral gavage (p<0.001). Set-up: dose 1 mg/kg, route oral. In kind it is organism-based. In outline: as §1
For data set [10] the target is unchanged. The data set can be described thus: Ex-Vivo Time course of evaluation for the percentage inhibition of MAO-B for 24 hr at single dose 1 mg/kg through oral gavage (not significant Wilcoxom''s test). In kind it is organism-based. Set-up: dose 1 mg/kg, route oral. In outline: as §1
Data set [11] concerns the target T2, Amine oxidase [flavin-containing] A. The data set can be described thus: In Vitro evaluation for the inhibitory activity on rat brain by MAO-A. In outline:
(§3)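 Male Sprague-Dawley rat brain crude mitochondrial fraction, 0.195 mg protein/mL. Radiochemical assay at 37 °C, pH 7.4: MAO A with 10 μM [14C]5-HT, MAO B with 5 μM [14C]PEA. Drug preincubated 20 min with enzyme. […] Three experiments in duplicate.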

Data set [12] deals with T1, Amine oxidase [flavin-containing] B. Briefly: Ex-Vivo Time course of evaluation for the percentage inhibition of MAO-B for 0.5 hr at single dose 5 mg/kg through oral gavage (p<0.001). The data set is classed as organism-based. Set-up: dose 5 mg/kg, route oral. In outline: as §1
Data set [13] has the same target. Briefly: Compound was evaluated for the time-dependence inhibition of MAO-B at 30 minutes pre-incubation periods. The gist of the method: (§4)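 Male Sprague-Dawley rat brain crude mitochondrial fraction, MAO B. Drug preincubated with enzyme at 37 °C for 0, 20, 30 or 60 min, then radiochemical assay with 5 μM [14C]PEA at pH 7.4. IC50 read graphically from 9–12 concentrations; three experiments in duplicate.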

Data set [14] shares this target. Briefly: Compound was evaluated for the reversibility test for the percentage inhibition of MAO B at 6.25 nM after the test. The gist of the method:
(§5)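 Rat brain crude mitochondrial fraction (1.94 mg protein/mL) preincubated 1 h at 37 °C with or without inhibitor at 6.25 or 12.5 nM. Then diluted 200-fold in 100 mM phosphate pH 7.4 with 100 μM PEA, held 4 h at 37 °C, pelleted, and washed 1 h in buffer without PEA. Assayed under standard conditions (PEA 1 min); percent inhibition vs control.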

The target is the same in data set [15]. The data set can be described thus: Compound was evaluated for the reversibility test for the percentage inhibition of MAO B at 6.25 nM before the test.
Data set [16] shares this target. Briefly: Ex-Vivo Time course of evaluation for the percentage inhibition of MAO-B for 24 hr at single dose 1500 mg/kg through oral gavage. The data set is classed as organism-based. Set-up: dose 1500 mg/kg, route oral.
For data set [17] the target is unchanged. The data set can be described thus: Ex-Vivo Time course of evaluation for the percentage inhibition of MAO-B for 1 hr at single dose 1 mg/kg through oral gavage (p<0.001). Set-up: dose 1 mg/kg, route oral. In kind it is organism-based. In outline: as §1
Data set [18] shares this target. The data set can be described thus: Ex-Vivo Time course of evaluation for the percentage inhibition of MAO-B for 24 hr at once-daily dose for 9 days 100 mg/kg through oral gavage (p<0.001).
Data set [19] in a line: Selectivity for B form was estimated by the ratio of IC50 (MAO A) at 60 min to that of (MAO B).
Data set [20] concerns the target T1, Amine oxidase [flavin-containing] B. Briefly: Ex-Vivo Time course of evaluation for the percentage inhibition of MAO-B for 4 hr at single dose 5 mg/kg through oral gavage (p<0.001). In kind it is organism-based. Set-up: dose 5 mg/kg, route oral. In outline: as §1
Data set [21] has the same target. The data set can be described thus: Ex-Vivo Time course of evaluation for the percentage inhibition of MAO-B for 1 hr at single dose 100 mg/kg through oral gavage (p<0.001). The data set is classed as organism-based. Set-up: dose 100 mg/kg, route oral.
The target of data set [22] is T2, Amine oxidase [flavin-containing] A. Briefly: Compound was evaluated for the time-dependence inhibition of MAO-A at 60 minutes of preincubated period. values are same with or without pre-incubation.
Data set [23] concerns the target T1, Amine oxidase [flavin-containing] B. Briefly: Ex-Vivo Time course of evaluation for the percentage inhibition of MAO-B for 1 hr at single dose 1500 mg/kg through oral gavage (p<0.001). In kind it is organism-based. Set-up: dose 1500 mg/kg, route oral. In outline: as §1
Data set [24] has the same target. Briefly: Ex-Vivo Time course of evaluation for the percentage inhibition of MAO-B for 0.5 hr at single dose 1 mg/kg through oral gavage [p<0.01 (Bonferroni's test)]. In kind it is organism-based. Set-up: dose 1 mg/kg, route oral. The gist of the method:
as §1

For data set [25] the target is unchanged. Briefly: Ex-Vivo Time course of evaluation for the percentage inhibition of MAO-B for 24 hr at single dose 100 mg/kg through oral gavage. In kind it is organism-based. Set-up: dose 100 mg/kg, route oral.
Data set [26] has the same target. Briefly: Compound was evaluated for the time-dependence inhibition of MAO-B at 60 minutes preincubation periods. The gist of the method:
as §4

Data set [27] shares this target. Briefly: Compound was evaluated for the time-dependence inhibition of MAO-B at 20 minutes pre-incubation periods. In outline: as §4
Data set [28] shares this target. Briefly: Compound was evaluated for the time-dependence inhibition of MAO-B at 0 minute pre-incubation periods. The gist of the method:
as §4

Data set [29] has the same target. Briefly: Ex-Vivo Time course of evaluation for the percentage inhibition of MAO-B for 1 hr at single dose 5 mg/kg through oral gavage (p<0.001). The data set is classed as organism-based. Set-up: dose 5 mg/kg, route oral. In outline:
as §1

Data set [30] shares this target. The data set can be described thus: Compound was evaluated for the reversibility test for the percentage inhibition of MAO B at 6.25 nM after the test at 12.5 nM. The gist of the method: as §5
For data set [31] the target is unchanged. The data set can be described thus: Compound was evaluated for the reversibility test for the percentage inhibition of MAO B at 6.25 nM before the test at 12.5 nM.
Data set [32] deals with T2, Amine oxidase [flavin-containing] A. Briefly: In Vitro evaluation for the inhibitory activity on rat brain by MAO-A at 100 uM. In outline:
as §3

For orientation: inhibition means the drop in the measured response relative to a control, in per cent. What is called IC50 is the midpoint of a concentration-inhibition curve. With `COc1cccc(COc2ccc(-c3nn(CCC#N)c(=O)o3)cc2)c1`, the inhibition at 5 mg/kg is 19% in data set [1]; -3% in data set [2]; -7% in [4]; 12% in [6]; 6% in [7]. For the same compound, the IC50 worked out at 19000 nM in data set [3] and 29 nM in data set [5].
The Inhibition is the percentage by which the read-out fell short of the control. A low value points to a response near the control. `N#CCCn1nc(-c2ccc(OCc3ccccc3)cc2)oc1=O`: the inhibition at 1500 mg/kg in data set [8] is 74%; in data set [16], 2%; in [23], 91%. Besides, the inhibition at 1 mg/kg in data set [9] amounted to 75%; in [10] it was 18%; in data set [17], 86%; in data set [24] it was 34%. Further, the Inhibition in data set [11] amounted to 10%. In addition, the inhibition at 5 mg/kg in data set [12] worked out at 69%; in [2], 18%; in data set [20] it was 83%; in [29], 87%. Further, the half-maximal inhibitory concentration (IC50) in data set [13] was 2.2 nM; in [22] it was greater than 100000 nM; in data set [5] it was 2.2 nM; in [26], 1.4 nM; in [27] it was 2.7 nM; in data set [28], 25 nM. For the same compound, the inhibition at 0.00625 µM came out at 102% in [14] and 35% in data set [15]. Further, the results for the inhibition at 100 mg/kg in data set [18], in data set [21] and in data set [25] were 73%, 90% and 3%, respectively. Further, the Selectivity in data set [19] is greater than 71400.
Turning to `N#CCCn1nc(-c2ccc(OCc3ccc(Cl)cc3)cc2)oc1=O`, the inhibition at 5 mg/kg in data set [12] is 30%; in [2], -6%; in data set [4], 6%; in data set [20], 47%; in data set [29] it was 54%. The results for the IC50 in [3] and in [5] were 3300 nM and 7.5 nM, respectively.
As for `C#CCN(C)[C@H](C)Cc1ccccc1` [SELEGILINE], the inhibition at 0.00625 µM in data set [30] and in data set [31] was 21% each time.
On to `CC(C#N)Cn1nc(-c2ccc(OCc3ccccc3)cc2)oc1=O` (configuration not stated), for which the inhibition at 100 µM in [32] came to 13%. The compound further showed an IC50 in [5] of 2400 nM.
